Source: ChEMBL document CHEMBL1125837, “Nicotinamide ethers: novel inhibitors of calcium-independent phosphodiesterase and [3H]rolipram binding” (J Med Chem, 1991)

Key:
[1] = target: T1, Phosphodiesterase 4 (Rattus norvegicus, UniProt P14270+P14646+P14644+P54748); test: Inhibition of [3H]cAMP (NEN NET-275) binding to Calcium-Independent Phosphodiesterase from rat brain.
In short: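 Enzyme from fresh rat brain (Davis method). Test compound or vehicle with enzyme in [3H]cAMP substrate in Tris-HCl/MgCl2 buffer, 37 °C for 8 min, in triplicate. Stopped by boiling 2 min. Carrier 5'-AMP added; boronate affinity gel separated [3H]-5'-AMP from cAMP, and product counted by scintillation. IC50 from dose-response curves of three log concentrations, each in triplicate.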

[2] = target: T1, Phosphodiesterase 4; test: Inhibition of [3H]rolipram binding to rat brain membranes.; type: cell membranes, Membrane
In short: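 Rat brain homogenized in ice-cold 50 mM Tris/1.2 mM MgCl2, pH 8.0, washed twice by centrifugation and used at 0.5 mg protein/mL. Incubated with [3H]rolipram and test compound at various concentrations for 30 min at 25 °C, in triplicate. Glass-fiber filtration, three ice-cold washes, scintillation counting. IC50 from semilog plots of percent inhibition vs concentration.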

[3] = species on record: Mus musculus; test: Minimal effective peroral dose in mouse reserpine hypothermia test; type: functional; settings: po, read-out: MED

Row | IC50 [1] | IC50 [2] | Structure (SMILES) | minimal effective dose [3]
1 | 1.4 µM | 6.6 µM | COC(=O)c1cccc(Oc2ncccc2C(=O)NCc2ccccc2)c1 | 0.001 mg/kg
2 | 6.5 µM | 54 µM | O=C(NCc1ccccc1)c1cccnc1Oc1cccc(C(F)(F)F)c1 | 3.2 mg/kg
3 | 1.8 µM | 49 µM | O=C(NCc1ccccc1)c1cccnc1Oc1ccccc1 | 0.32 mg/kg
4 | 2.9 µM | 37 µM | O=C(NCc1ccccc1)c1cccnc1Oc1ccc(F)cc1 | 0.01 mg/kg
5 | 9.8 µM | 22 µM | N#Cc1cccc(Oc2ncccc2C(=O)NCc2ccccc2)c1 | 0.1 mg/kg
6 | 3.1 µM | 26 µM | CC(C)NC(=O)c1cccnc1Oc1ccc(F)cc1 | 0.001 mg/kg
7 | 10 µM | > 100 µM | O=C(NCc1ccccc1)c1cccnc1Oc1ccccc1F | 0.01 mg/kg
8 | 4 µM | 51 µM | O=C(NCc1ccc(F)cc1)c1cccnc1Oc1ccc(F)cc1 | 0.01 mg/kg
9 | 0.73 µM | 26 µM | COc1ccc(CNC(=O)c2cccnc2Oc2ccc(F)cc2)cc1 | 3.2 mg/kg
10 | 0.22 µM | 27 µM | O=C(NCc1ccccc1)c1cccnc1OC1CC2CCC1C2 (stereo unspecified) | 1 mg/kg
11 | 1.8 µM | 29 µM | O=C(NCc1ccccc1)c1cccnc1Oc1cccc(F)c1 | 0.01 mg/kg
12 | 2.2 µM | 43 µM | O=C(Nc1ccccc1)c1cccnc1Oc1ccc(F)cc1 | 0.001 mg/kg
13 | 2.2 µM | 19 µM | O=C(NCc1ccccc1)c1cccnc1Oc1ccc(Cl)c(Cl)c1 | > 3.2 mg/kg
14 | > 10 µM | > 100 µM | COc1ccccc1Oc1ncccc1C(=O)NCc1ccccc1 | > 3.2 mg/kg
15 | 3.1 µM | 100 µM | COc1ccc(Oc2ncccc2C(=O)NCc2ccccc2)cc1 | 0.01 mg/kg
16 | 0.54 µM | 25 µM | Cc1ccc(CNC(=O)c2cccnc2Oc2ccc(F)cc2)cc1 | 0.001 mg/kg
17 | 2.5 µM | 23 µM | COc1cccc(Oc2ncccc2C(=O)NCc2ccccc2)c1 | 0.01 mg/kg
